Results reported in ChEMBL document CHEMBL1153056, “Identification of MK-1925: a selective, orally active and brain-penetrable opioid receptor-like 1 (ORL1) antagonist” (Bioorg Med Chem Lett, 2009).
Each block holds one compound with its values, some of them ahead of it.

Experiments:
Nociceptin receptor [1] = biological target: T1, Nociceptin receptor (Homo sapiens, UniProt P41146); experiment: Antagonist activity at ORL1 receptor by [35S]GTPgammaS binding assay; format: functional
[2] = Distribution coefficient, log D at pH 7.4 by shake-flask method; format: physicochemical; conditions: octanol/water
Nociceptin receptor [3] = biological target: T1, Nociceptin receptor; experiment: Displacement of [125I]Tyr14-NC/OFQ from ORL1 receptor
[4] = Metabolic stability in cryopreserved human hepatocytes after 30 mins; format: ADME, cell-based, Hepatocyte; conditions: read-out: Stability
[5] = Oral bioavailability in rat at 3 mg/kg; format: ADME, organism-based; conditions: in vivo
Outline: (§1)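 PK run with a 3 mg/kg oral dose and a 1 mg/kg IV dose; values are the mean of n = 3 animals.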

Canis familiaris = experiment: Toxicity in anesthetized dog assessed as adverse effect up to 10 mg/kg; format: organism-based, Canis lupus familiaris; parameters: dose 10 mg/kg; conditions: in vivo
[6] = Plasma clearance in dog at 1 mg/kg, iv; format: ADME, organism-based, Canis lupus familiaris; parameters: dose 1 mg/kg, route intravenous; outline: as §1
[7] = Volume of distribution at steady state in rat at 1 mg/kg, iv; format: ADME, organism-based; parameters: dose 1 mg/kg, route intravenous; conditions: in vivo, read-out: Vdss; outline: as §1
[8] = Ratio of drug level in brain to plasma in mouse at 10 mg/kg, po after 60 mins; format: ADME, organism-based; parameters: dose 10 mg/kg, route oral
Outline: (§2)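 Mice received single oral doses (3, 10 or 30 mg/kg). Plasma and brain levels were taken 60 min after dosing. Brain levels were expressed as nmol/g brain, and the b/p ratio was brain level over plasma level.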

Mus musculus [9] = experiment: Reversal of ORL1 agonist-induced locomotor activity in mouse at 30 mg/kg, po after 60 mins; format: functional
Outline: (§3)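 Mice dosed orally; ORL1 agonist then given to reduce locomotor activity, with activity monitored for 60 min. Result expressed as % reversal of the agonist-induced reduction in locomotor activity.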

Mus musculus [10] = experiment: Plasma concentration in mouse at 3 mg/kg, po; format: ADME, organism-based; parameters: dose 3 mg/kg, route oral; conditions: in vivo
Outline: (§4)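 Mice dosed orally at 3, 10 or 30 mg/kg. Plasma and brain were sampled 60 min after dosing. Brain level is given as nmol/g brain, and the brain/plasma ratio was derived.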

[11] = Oral bioavailability in dog at 3 mg/kg; format: ADME, organism-based, Canis lupus familiaris; conditions: in vivo; outline: as §1
[12] = Inhibition of choline transporter
[13] = Cmax in rat at 3 mg/kg, po; format: ADME, organism-based; parameters: dose 3 mg/kg, route oral; conditions: in vivo; outline: as §1
Mu-type opioid receptor = Mu-type opioid receptor (Homo sapiens, UniProt P35372); experiment: Displacement of [3H]diprenorphin from human cloned mu opioid receptor expressed in CHO cells; format: cell-based
Chain of Mu-type opioid receptor (P35372 whole entry): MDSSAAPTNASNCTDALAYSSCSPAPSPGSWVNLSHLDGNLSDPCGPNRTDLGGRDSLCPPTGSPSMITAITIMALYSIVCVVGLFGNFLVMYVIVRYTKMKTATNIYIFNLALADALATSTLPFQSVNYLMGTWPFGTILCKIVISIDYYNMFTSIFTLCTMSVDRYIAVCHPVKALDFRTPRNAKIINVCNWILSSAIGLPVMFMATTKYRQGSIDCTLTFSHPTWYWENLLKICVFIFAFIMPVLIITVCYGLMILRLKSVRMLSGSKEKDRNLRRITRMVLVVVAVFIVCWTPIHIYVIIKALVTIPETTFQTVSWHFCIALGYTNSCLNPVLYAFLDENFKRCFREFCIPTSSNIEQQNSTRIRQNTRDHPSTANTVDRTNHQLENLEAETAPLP

[14] = Plasma clearance in rat at 1 mg/kg, iv; format: ADME, organism-based; parameters: dose 1 mg/kg, route intravenous; outline: as §1
Mus musculus [15] = experiment: Reversal of ORL1 agonist-induced locomotor activity in mouse at 10 mg/kg, po after 60 mins; format: functional; outline: as §3
[16] = biological target: Kappa-type opioid receptor (Homo sapiens, UniProt P41145); experiment: Displacement of [3H]U69593 from human cloned kappa opioid receptor expressed in CHO cells; format: cell-based
Chain of Kappa-type opioid receptor (P41145 whole entry): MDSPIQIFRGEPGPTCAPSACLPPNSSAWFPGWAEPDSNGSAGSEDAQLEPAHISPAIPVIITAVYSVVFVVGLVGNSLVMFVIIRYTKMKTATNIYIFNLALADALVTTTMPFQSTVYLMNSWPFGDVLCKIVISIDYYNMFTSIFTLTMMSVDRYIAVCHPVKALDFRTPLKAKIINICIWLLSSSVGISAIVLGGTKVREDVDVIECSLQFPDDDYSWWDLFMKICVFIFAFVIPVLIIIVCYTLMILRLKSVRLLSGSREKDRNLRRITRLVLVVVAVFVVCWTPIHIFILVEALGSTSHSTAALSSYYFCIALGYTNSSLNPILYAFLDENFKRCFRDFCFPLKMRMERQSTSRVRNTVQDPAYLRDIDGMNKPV

Mus musculus [17] = experiment: Reversal of ORL1 agonist-induced locomotor activity in po dosed mouse after 60 mins; format: functional, organism-based
Outline: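 Mice received oral doses of 3, 10 or 30 mg/kg against the locomotor-activity reduction produced by an ORL1 agonist, measured over 60 min. Results are expressed as % reversal of the agonist response.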

[18] = Cmax in dog at 3 mg/kg, po; format: ADME, organism-based, Canis lupus familiaris; parameters: dose 3 mg/kg, route oral; conditions: in vivo; outline: as §1
Brain [19] = experiment: Drug level in mouse brain assessed per gram of tissue at 30 mg/kg, po after 60 mins; format: ADME, organism-based; parameters: dose 30 mg/kg, route oral; conditions: in vivo, 1 h; outline: as §4
[20] = biological target: Delta-type opioid receptor (Homo sapiens, UniProt P41143); experiment: Displacement of [3H]naltrindole from human cloned delta opioid receptor expressed in CHO cells; format: cell-based
Chain of Delta-type opioid receptor (P41143 whole entry): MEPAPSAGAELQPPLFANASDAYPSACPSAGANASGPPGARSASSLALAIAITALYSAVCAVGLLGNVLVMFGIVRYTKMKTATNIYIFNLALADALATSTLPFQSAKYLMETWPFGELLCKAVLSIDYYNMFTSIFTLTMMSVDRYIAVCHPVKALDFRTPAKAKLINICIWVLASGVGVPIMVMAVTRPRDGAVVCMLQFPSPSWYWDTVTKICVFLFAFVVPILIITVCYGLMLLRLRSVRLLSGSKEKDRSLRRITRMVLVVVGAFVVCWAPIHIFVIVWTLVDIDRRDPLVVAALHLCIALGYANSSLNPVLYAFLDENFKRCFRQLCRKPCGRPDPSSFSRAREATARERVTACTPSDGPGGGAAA

[21] = AUC (0 to infinity) in dog at 3 mg/kg, po; format: ADME, organism-based, Canis lupus familiaris; parameters: dose 3 mg/kg, route oral, time infinity; conditions: plasma; outline: as §1
[22] = biological target: Voltage-gated inwardly rectifying potassium channel KCNH2 (Homo sapiens, UniProt Q12809); experiment: Displacement of [35S]MK499 from human ERG expressed in HEK293 cells overexpressing Ikr channel protein; format: cell-based
Chain of Voltage-gated inwardly rectifying potassium channel KCNH2 (Q12809 whole entry): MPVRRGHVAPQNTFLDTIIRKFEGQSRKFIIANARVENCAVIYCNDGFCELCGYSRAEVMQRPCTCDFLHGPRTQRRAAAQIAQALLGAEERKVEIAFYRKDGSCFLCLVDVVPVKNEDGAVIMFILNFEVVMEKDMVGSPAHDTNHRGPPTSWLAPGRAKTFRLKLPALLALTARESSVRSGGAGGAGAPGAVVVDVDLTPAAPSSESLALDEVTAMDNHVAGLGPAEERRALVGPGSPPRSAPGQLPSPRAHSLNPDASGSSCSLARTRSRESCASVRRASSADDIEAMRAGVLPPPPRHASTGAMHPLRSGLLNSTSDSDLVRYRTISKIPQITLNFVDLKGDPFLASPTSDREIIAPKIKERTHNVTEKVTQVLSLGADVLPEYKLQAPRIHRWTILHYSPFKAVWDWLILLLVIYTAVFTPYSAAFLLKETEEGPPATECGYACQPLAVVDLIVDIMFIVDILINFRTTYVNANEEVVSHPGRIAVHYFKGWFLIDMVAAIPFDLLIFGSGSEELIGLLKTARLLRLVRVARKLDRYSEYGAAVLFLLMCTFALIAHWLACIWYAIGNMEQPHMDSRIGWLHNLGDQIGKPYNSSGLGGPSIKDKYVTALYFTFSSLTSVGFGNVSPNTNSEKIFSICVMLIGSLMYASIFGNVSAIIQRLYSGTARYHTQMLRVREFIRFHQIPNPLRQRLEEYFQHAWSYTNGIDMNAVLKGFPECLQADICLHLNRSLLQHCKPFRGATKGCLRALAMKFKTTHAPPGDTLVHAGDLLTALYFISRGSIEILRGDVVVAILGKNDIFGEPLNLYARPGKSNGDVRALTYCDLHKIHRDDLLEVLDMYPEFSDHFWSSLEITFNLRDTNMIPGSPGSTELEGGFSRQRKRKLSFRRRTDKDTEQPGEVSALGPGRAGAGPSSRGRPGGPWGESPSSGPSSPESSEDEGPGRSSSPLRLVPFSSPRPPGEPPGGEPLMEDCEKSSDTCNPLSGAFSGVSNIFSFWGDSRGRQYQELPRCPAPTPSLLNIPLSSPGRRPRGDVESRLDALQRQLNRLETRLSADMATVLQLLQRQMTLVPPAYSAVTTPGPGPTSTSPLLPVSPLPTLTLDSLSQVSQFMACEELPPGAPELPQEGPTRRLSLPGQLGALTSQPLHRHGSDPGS
Outline: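 Membranes from HEK 293 cells stably transfected with the hERG gene and expressing the I_Kr channel protein; [³⁵S]-radiolabeled MK499 displaced.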

Brain [23] = experiment: Drug level in mouse brain assessed per gram of tissue at 3 mg/kg, po after 60 mins; format: ADME, organism-based; parameters: dose 3 mg/kg, route oral; conditions: in vivo, 1 h; outline: as §4
Mus musculus [24] = experiment: Plasma concentration in mouse at 10 mg/kg, po; format: ADME, organism-based; parameters: dose 10 mg/kg, route oral; conditions: in vivo; outline: as §4
Brain [25] = experiment: Drug level in mouse brain assessed per gram of tissue at 10 mg/kg, po after 60 mins; format: ADME, organism-based; parameters: dose 10 mg/kg, route oral; conditions: in vivo, 1 h; outline: as §4
[26] = Inhibition of choline transporter at 10 uM
Mus musculus [27] = experiment: Reversal of ORL1 agonist-induced locomotor activity in mouse at 3 mg/kg, po after 60 mins; format: functional; outline: as §3
[28] = Volume of distribution at steady state in dog at 1 mg/kg, iv; format: ADME, organism-based, Canis lupus familiaris; parameters: dose 1 mg/kg, route intravenous; conditions: in vivo, read-out: Vdss; outline: as §1
Mus musculus [29] = experiment: Plasma concentration in mouse at 30 mg/kg, po; format: ADME, organism-based; parameters: dose 30 mg/kg, route oral; conditions: in vivo; outline: as §4
[30] = Ratio of drug level in brain to plasma in mouse at 3 mg/kg, po after 60 mins; format: ADME, organism-based; parameters: dose 3 mg/kg, route oral; outline: as §2
[31] = Half life in rat at 3 mg/kg, po; format: ADME, organism-based; parameters: dose 3 mg/kg, route oral; conditions: in vivo; outline: as §1
[32] = Ratio of drug level in brain to plasma in mouse at 30 mg/kg, po after 60 mins; format: ADME, organism-based; parameters: dose 30 mg/kg, route oral; outline: as §2
[33] = Half life in dog at 3 mg/kg, po; format: ADME, organism-based, Canis lupus familiaris; parameters: dose 3 mg/kg, route oral; conditions: in vivo; outline: as §1
[34] = Cmax in anesthetized dog at 10 mg/kg; format: ADME, organism-based, Canis lupus familiaris; parameters: dose 10 mg/kg; conditions: in vivo
[35] = AUC (0 to infinity) in rat at 3 mg/kg, po; format: ADME, organism-based; parameters: time infinity, dose 3 mg/kg, route oral; conditions: plasma; outline: as §1

T1 sequence (P41146 whole entry): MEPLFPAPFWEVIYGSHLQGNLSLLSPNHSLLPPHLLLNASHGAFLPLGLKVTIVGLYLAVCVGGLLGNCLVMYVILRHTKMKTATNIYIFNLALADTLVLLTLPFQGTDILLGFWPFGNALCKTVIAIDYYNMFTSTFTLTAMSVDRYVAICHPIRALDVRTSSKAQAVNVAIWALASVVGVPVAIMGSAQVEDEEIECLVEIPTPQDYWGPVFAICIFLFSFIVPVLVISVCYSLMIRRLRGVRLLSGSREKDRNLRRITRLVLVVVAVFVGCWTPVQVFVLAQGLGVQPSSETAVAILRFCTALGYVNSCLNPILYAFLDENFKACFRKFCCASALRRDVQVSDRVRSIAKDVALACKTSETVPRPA

SMILES: Cc1c(CN[C@H]2CC[C@@H](F)C2)nn(C)c1-c1cc(F)cc(F)c1
- IC50 (Nociceptin receptor [1]): 2.5 nM
- logD [2]: 1.9
- IC50 (Nociceptin receptor [3]): 3.1 nM
- remaining at 0.5 h [4]: 56%

SMILES: Cc1c(CN[C@H]2CC[C@@H](F)C2)nn(CCO)c1-c1cc(F)cc(F)c1
- logD [2]: 1.3
- IC50 (Nociceptin receptor [3]): 15 nM

SMILES: Cc1ncc(-c2c(C)c(CN[C@H]3CC[C@@H](F)C3)nn2C)cc1F
- IC50 (Nociceptin receptor [1]): 2.2 nM
- IC50 (Nociceptin receptor [3]): 4.3 nM
- remaining at 0.5 h [4]: 25%

SMILES: Cn1nc(CN[C@H]2CC[C@@H](F)C2)c(Cl)c1-c1cc(F)cc(F)c1
- IC50 (Nociceptin receptor [1]): 2.5 nM
- IC50 (Nociceptin receptor [3]): 9.3 nM
- remaining at 0.5 h [4]: 40%

SMILES: Cc1c(CN[C@H]2CC[C@@H](F)C2)nn(C)c1-c1cc(F)cc(Cl)c1
- IC50 (Nociceptin receptor [3]): 17 nM

SMILES: Cc1c(CN[C@H]2CC[C@@H](F)C2)nn(CCC#N)c1-c1cc(F)cc(F)c1
- Activity (Canis familiaris): Non-toxic
- clearance [6]: 37 mL/min/kg
- Vd [7]: 5.2 L/kg
- Kp at 1 h [8]: 1.62
- Activity (Mus musculus [9]): 112%
- concentration (Mus musculus [10]): 16 nM
- bioavailability [11]: 62%
- IC50 [12]: 3700 nM
- Cmax [13]: 400 nM
- IC50 (Mu-type opioid receptor): > 10000 nM
- clearance [14]: 83 mL/min/kg
- Activity (Mus musculus [15]): 81%
- IC50 [16]: 9800 nM
- Activity (Mus musculus [17]): Dose-dependent effect
- Cmax [18]: 2600 nM
- Drug uptake (Brain [19]): 3.02 nmol/g
- logD [2]: 1.5
- IC50 [20]: > 10000 nM
- AUC(0-inf) [21]: 1.3 µM·h
- bioavailability [5]: 21%
- IC50 [22]: 9500 nM
- Drug uptake (Brain [23]): 0.035 nmol/g
- concentration (Mus musculus [24]): 315 nM
- Drug uptake (Brain [25]): 0.516 nmol/g
- inhibition [26]: 50%
- Activity (Mus musculus [27]): 17%
- Vd [28]: 3.5 L/kg
- concentration (Mus musculus [29]): 1630 nM
- Kp at 1 h [30]: 3.42
- half-life [31]: 0.7 h
- Kp at 1 h [32]: 1.84
- half-life [33]: 2.8 h
- Cmax [34]: 9700 nM
- remaining at 0.5 h [4]: 77%
- AUC(0-inf) [35]: 0.3 µM·h

SMILES: Cc1c(CN[C@H]2CC[C@@H](F)C2)nn(C)c1-c1cc(F)cc(C(F)(F)F)c1
- IC50 (Nociceptin receptor [3]): 210 nM

Continued, values first:

- logD [2]: 1.4
- IC50 (Nociceptin receptor [3]): 12 nM
SMILES: CC(=O)Cn1nc(CN[C@H]2CC[C@@H](F)C2)c(C)c1-c1cc(F)cc(F)c1

- IC50 (Nociceptin receptor [1]): 6.5 nM
- IC50 (Nociceptin receptor [3]): 6.4 nM
SMILES: Cc1c(CN[C@H]2CC[C@@H](F)C2)nn(C)c1-c1ccc(F)c(F)c1

- bioavailability [5]: 3.2%
- remaining at 0.5 h [4]: 39%
SMILES: Cc1ncc(-c2c(C)c(CN[C@H]3CC[C@@H](F)C3)nn2-c2ncccc2Cl)cc1F

- IC50 (Nociceptin receptor [1]): 13 nM
- IC50 (Nociceptin receptor [3]): 15 nM
SMILES: Cc1c(CN[C@H]2CC[C@@H](F)C2)nn(C)c1-c1cc(F)c(F)c(F)c1

- IC50 (Nociceptin receptor [1]): 7.8 nM
- IC50 (Nociceptin receptor [3]): 9.9 nM
- remaining at 0.5 h [4]: 21%
SMILES: Cc1ncc(-c2[nH]nc(CN[C@H]3CC[C@@H](F)C3)c2C)cc1F

- IC50 (Nociceptin receptor [1]): 0.61 nM
- IC50 (Nociceptin receptor [3]): 2 nM
SMILES: CCn1nc(CN[C@H]2CC[C@@H](F)C2)c(C)c1-c1cnc(C)c(F)c1

- logD [2]: < 1
- IC50 (Nociceptin receptor [3]): 33 nM
SMILES: Cc1c(CN[C@H]2CC[C@@H](F)C2)nn(CCS(C)(=O)=O)c1-c1cc(F)cc(F)c1

- IC50 (Nociceptin receptor [1]): 1 nM
- IC50 (Nociceptin receptor [3]): 1.4 nM
- remaining at 0.5 h [4]: 39%
SMILES: COCc1c(CN[C@H]2CC[C@@H](F)C2)nn(C)c1-c1cc(F)cc(F)c1
